Measurements as given in ChEMBL document CHEMBL4038284, “Synthesis of novel quinoline-based 4,5-dihydro-1H-pyrazoles as potential anticancer, antifungal, antibacterial and antiprotozoal agents” (Eur J Med Chem, 2017).
Activity calls are given as the source filed them. The calls are words filed in the database; no cut-off is given here.

Legend:
SK-OV-3 = assay: Growth inhibition of human SKOV3 cells at 10 uM incubated for 48 hrs by sulforhodamine B assay; assay type: functional, cell-based
In short: (§1)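 NCI-60 single-dose screen at 10 µM for 48 h. Cells were grown in RPMI-1640 with 5% FBS and 2 mM L-glutamine and preincubated 24 h before compound. Time-zero plates were TCA-fixed at compound addition. After exposure, cells were TCA-fixed, stained with SRB and read at 515 nm. Percentage growth was calculated against time-zero and untreated-control absorbances.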

Candida albicans [1] = assay: Growth inhibition of Candida albicans ATCC 10231 at 31.25 ug/ml incubated for 48 hrs under dark condition by broth microdilution method relative to control; assay type: functional; settings: ATCC 10231, 48 h, read-out: GI
In short: (§2)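 CLSI M27-A3 broth microdilution in RPMI-1640, DMSO ≤1%. Inoculum 1-5 × 10^3 CFU/mL. Incubated 48 h at 30 °C, dark. % inhibition = 100 − (OD405 test − sterility control)/(OD405 growth control − sterility control), with growth and sterility control wells. Triplicate.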

HOP-92 = assay: Growth inhibition of human HOP92 cells at 10 uM incubated for 48 hrs by sulforhodamine B assay; assay type: functional, cell-based
In short: (§3)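 NCI 60-line panel, single 10 μM dose. Cells were grown in RPMI-1640 with 5% FBS and 2 mM L-glutamine and pre-incubated 24 h before compound addition (DMSO stock). Exposure was 48 h at 37 °C, 5% CO2. Cells were fixed with cold TCA (10% final), stained with 0.4% SRB, bound dye dissolved in 10 mM Tris base, A515 read. Growth was taken relative to time-zero and untreated control plates.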

CCRF-CEM = assay: Growth inhibition of human CCRF-CEM cells at 10 uM incubated for 48 hrs by sulforhodamine B assay; assay type: functional, cell-based
In short: (§4)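 NCI 60-cell-line screen at a single 10 µM dose. Cells in RPMI-1640 with 5% FBS and 2 mM L-glutamine, pre-incubated 24 h, then treated for 48 h at 37 °C. TCA fixation, sulforhodamine B staining, absorbance at 515 nm. Percentage growth calculated against time-zero and untreated controls.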

MDA-MB-435 = assay: Growth inhibition of human MDA-MB-435 cells at 10 uM incubated for 48 hrs by sulforhodamine B assay; assay type: functional, cell-based; in short: as §3
SK-MEL-2 = assay: Growth inhibition of human SK-MEL-2 cells at 10 uM incubated for 48 hrs by sulforhodamine B assay; assay type: functional, cell-based; in short: as §1
Escherichia coli = assay: Antibacterial activity against Escherichia coli ATCC 25922 after 24 hrs by resazurin dye based microdilution assay; assay type: functional; settings: ATCC 25922, 24 h
In short: (§5)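 MIC taken as the lowest concentration giving visible inhibition and/or by resazurin (1 mg/mL). Gentamicin was the control. Run in duplicate, repeated at least three times.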

RPMI-8226 = assay: Growth inhibition of human RPMI8226 cells at 10 uM incubated for 48 hrs by sulforhodamine B assay; assay type: functional, cell-based; in short: as §3
SF-268 = assay: Growth inhibition of human SF268 cells at 10 uM incubated for 48 hrs by sulforhodamine B assay; assay type: functional, cell-based; in short: as §3
PC-3 = assay: Growth inhibition of human PC3 cells at 10 uM incubated for 48 hrs by sulforhodamine B assay; assay type: functional, cell-based; in short: as §3
MCF7 = assay: Growth inhibition of human MCF7 cells at 10 uM incubated for 48 hrs by sulforhodamine B assay; assay type: functional, cell-based; in short: as §3
SNB-75 = assay: Growth inhibition of human SNB75 cells at 10 uM incubated for 48 hrs by sulforhodamine B assay; assay type: functional, cell-based; in short: as §1
A498 = assay: Growth inhibition of human A498 cells at 10 uM incubated for 48 hrs by sulforhodamine B assay; assay type: functional, cell-based; in short: as §4
Staphylococcus aureus [2] = assay: Antibacterial activity against methicillin-sensitive Staphylococcus aureus ATCC 25923 after 24 hrs by resazurin dye based microdilution assay; assay type: functional; settings: ATCC 25923, 24 h; in short: as §5
Pseudomonas aeruginosa = assay: Antibacterial activity against Pseudomonas aeruginosa ATCC 27853 after 24 hrs by resazurin dye based microdilution assay; assay type: functional; settings: ATCC 27853, 24 h; in short: as §5
Candida albicans [3] = assay: Growth inhibition of Candida albicans ATCC 10231 at 15.62 ug/ml incubated for 48 hrs under dark condition by broth microdilution method relative to control; assay type: functional; settings: ATCC 10231, 48 h, read-out: GI; in short: as §2
NCI-H226 = assay: Growth inhibition of human NCI-H226 cells at 10 uM incubated for 48 hrs by sulforhodamine B assay; assay type: functional, cell-based; in short: as §3
SW-620 = assay: Growth inhibition of human SW620 cells at 10 uM incubated for 48 hrs by sulforhodamine B assay; assay type: functional, cell-based; in short: as §1
Staphylococcus aureus [4] = assay: Antibacterial activity against vancomycin-intermediate Staphylococcus aureus after 24 hrs by resazurin dye based microdilution assay; assay type: functional; in short: as §5
T47D = assay: Growth inhibition of human T47D cells at 10 uM incubated for 48 hrs by sulforhodamine B assay; assay type: functional, cell-based; in short: as §1
OVCAR-5 = assay: Growth inhibition of human OVCAR5 cells at 10 uM incubated for 48 hrs by sulforhodamine B assay; assay type: functional, cell-based; in short: as §3
LOX IMVI = assay: Growth inhibition of human LOXIMVI cells at 10 uM incubated for 48 hrs by sulforhodamine B assay; assay type: functional, cell-based; in short: as §3
NCI/ADR-RES = assay: Growth inhibition of human NCI/ADR-RES cells at 10 uM incubated for 48 hrs by sulforhodamine B assay; assay type: functional, cell-based; in short: as §3
Cryptococcus neoformans [5] = assay: Growth inhibition of Cryptococcus neoformans ATCC 32264 at 62.5 ug/ml incubated for 48 hrs under dark condition by broth microdilution method relative to control; assay type: functional; settings: ATCC 32264, 48 h, read-out: GI; in short: as §2
NCI-H23 = assay: Growth inhibition of human NCI-H23 cells at 10 uM incubated for 48 hrs by sulforhodamine B assay; assay type: functional, cell-based; in short: as §3
SF-295 = assay: Growth inhibition of human SF295 cells at 10 uM incubated for 48 hrs by sulforhodamine B assay; assay type: functional, cell-based; in short: as §3
Malme-3M = assay: Growth inhibition of human MALME-3M cells at 10 uM incubated for 48 hrs by sulforhodamine B assay; assay type: functional, cell-based; in short: as §3
Candida albicans [6] = assay: Antifungal activity against Candida albicans ATCC 10231 incubated for 48 hrs under dark condition by broth microdilution method; assay type: functional; settings: ATCC 10231, 48 h
In short: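 CLSI M27-A3 broth microdilution in RPMI-1640, DMSO ≤1%, compounds at 250-0.98 µg/mL final. Inoculum 1-5 × 10^3 CFU/mL. Incubated 48 h at 30 °C in a moist dark chamber, read at OD405. MIC80 and MIC50 taken from % inhibition dose-response curves (mean ± SEM, triplicate). Amphotericin B was the positive control.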

Cryptococcus neoformans [7] = assay: Growth inhibition of Cryptococcus neoformans ATCC 32264 at 31.25 ug/ml incubated for 48 hrs under dark condition by broth microdilution method relative to control; assay type: functional; settings: ATCC 32264, 48 h, read-out: GI; in short: as §2
DU-145 = assay: Growth inhibition of human DU145 cells at 10 uM incubated for 48 hrs by sulforhodamine B assay; assay type: functional, cell-based; in short: as §4
SN12C = assay: Growth inhibition of human SN12C cells at 10 uM incubated for 48 hrs by sulforhodamine B assay; assay type: functional, cell-based; in short: as §1
M14 = assay: Growth inhibition of human M14 cells at 10 uM incubated for 48 hrs by sulforhodamine B assay; assay type: functional, cell-based; in short: as §3
SNB-19 = assay: Growth inhibition of human SNB19 cells at 10 uM incubated for 48 hrs by sulforhodamine B assay; assay type: functional, cell-based; in short: as §1

Structure (SMILES)	growth inhibition (GI) (SK-OV-3)	inhibition of growth at 31.25 µg/mL (Candida albicans [1])	growth inhibition (GI) (HOP-92)	growth inhibition (GI) (CCRF-CEM)	growth inhibition (GI) (MDA-MB-435)	MIC (Escherichia coli)	growth inhibition (GI) (RPMI-8226)	growth inhibition (GI) (SF-268)	growth inhibition (GI) (PC-3)	growth inhibition (GI) (MCF7)	growth inhibition (GI) (SNB-75)	growth inhibition (GI) (A498)	MIC (Staphylococcus aureus [2])	MIC (Pseudomonas aeruginosa)	inhibition of growth at 15.62 µg/mL (Candida albicans [3])	growth inhibition (GI) (NCI-H226)	growth inhibition (GI) (SW-620)	MIC (Staphylococcus aureus [4])	growth inhibition (GI) (T47D)	growth inhibition (GI) (OVCAR-5)	also measured
Clc1ccc(C2=NN(c3cc(Cl)cc(Cl)c3)C(c3cccc(Nc4ccnc5cc(Cl)ccc45)c3)C2)cc1 (stereo unspecified)	inactive	13.6%	inactive	inactive	inactive	> 1000 µg/mL	inactive	inactive	inactive	inactive	inactive	inactive	> 1000 µg/mL	> 1000 µg/mL	10.8%	inactive	inactive	> 1000 µg/mL	inactive	inactive	growth inhibition (GI) (SK-MEL-2): inactive; growth inhibition (GI) (LOX IMVI): inactive; growth inhibition (GI) (NCI/ADR-RES): inactive; inhibition of growth at 62.5 µg/mL (Cryptococcus neoformans [5]): 1.2%; growth inhibition (GI) (NCI-H23): inactive; growth inhibition (GI) (SF-295): inactive; growth inhibition (GI) (Malme-3M): inactive; MIC50 (Candida albicans [6]): ≥ 250 µg/mL; MIC80 (Candida albicans [6]): ≥ 250 µg/mL; inhibition of growth at 31.25 µg/mL (Cryptococcus neoformans [7]): 0%; growth inhibition (GI) (DU-145): inactive; growth inhibition (GI) (SN12C): inactive; growth inhibition (GI) (M14): inactive; growth inhibition (GI) (SNB-19): inactive
COc1ccc(C2=NN(c3ccccc3)C(c3cccc(Nc4ccnc5cc(Cl)ccc45)c3)C2)cc1 (stereo unspecified)	inactive	13.4%	inactive	inactive	inactive	> 1000 µg/mL	inactive	inactive	inactive	inactive	inactive	inactive	> 1000 µg/mL	> 1000 µg/mL	8.21%	inactive	inactive	> 1000 µg/mL	inactive	inactive	growth inhibition (GI) (SK-MEL-2): inactive; growth inhibition (GI) (LOX IMVI): inactive; growth inhibition (GI) (NCI/ADR-RES): inactive; inhibition of growth at 62.5 µg/mL (Cryptococcus neoformans [5]): 10.6%; growth inhibition (GI) (NCI-H23): inactive; growth inhibition (GI) (SF-295): inactive; growth inhibition (GI) (Malme-3M): inactive; MIC50 (Candida albicans [6]): ≥ 250 µg/mL; MIC80 (Candida albicans [6]): ≥ 250 µg/mL; inhibition of growth at 31.25 µg/mL (Cryptococcus neoformans [7]): 7.77%; growth inhibition (GI) (DU-145): inactive; growth inhibition (GI) (SN12C): inactive; growth inhibition (GI) (M14): inactive; growth inhibition (GI) (SNB-19): inactive
COc1cc(C(=O)/C=C/c2cccc(Nc3ccnc4cc(Cl)ccc34)c2)cc(OC)c1OC	Active	6.92%	Active	Active	Active	> 1000 µg/mL	Active	Active	Active	Active	Active	Active	> 1000 µg/mL	> 1000 µg/mL	4.77%	Active	Active	> 1000 µg/mL	Active	Active	growth inhibition (GI) (LOX IMVI): Active; growth inhibition (GI) (NCI/ADR-RES): Active; inhibition of growth at 62.5 µg/mL (Cryptococcus neoformans [5]): 6.09%; growth inhibition (GI) (NCI-H23): Active; growth inhibition (GI) (SF-295): Active; growth inhibition (GI) (Malme-3M): Active; MIC50 (Candida albicans [6]): ≥ 250 µg/mL; MIC80 (Candida albicans [6]): ≥ 250 µg/mL; inhibition of growth at 31.25 µg/mL (Cryptococcus neoformans [7]): 3.63%; growth inhibition (GI) (DU-145): Active; growth inhibition (GI) (SN12C): Active; growth inhibition (GI) (M14): Active; growth inhibition (GI) (SNB-19): Active
